# Laboratory results as given in ChEMBL document CHEMBL1649328, “Assessment of pandemic and seasonal influenza A (H1N1) virus susceptibility to neuraminidase inhibitors in three enzyme activity inhibition assays” (Antimicrob Agents Chemother, 2010).
# Legend:
# Influenza A virus [1] = assay: Antiviral activity against influenza A (A/Osaka/180/2009 (H1N1)) virus harboring neuraminidase H275Y mutant after 16 to 18 hrs by fetuin substrate based colorimetric assay; format: functional, organism-based
# Outline: (§1)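 Colorimetric NA inhibition with fetuin substrate. Virus was diluted in NA-Star buffer (26 mM MES, 4 mM CaCl2, pH 6.0) to give OD549 of 0.4–0.8 after 18 h. It was preincubated with ten half-log inhibitor dilutions (0.03–1,000 nM final) for 1 h at 37°C, then with fetuin (5.5 mg/ml final) for 16–18 h at 37°C. Released sialic acid was read at 549 nm after periodate/TBA reaction and butanol extraction. IC50 came from a Vmax·[1−x/(K+x)] fit, mean of ≥2 experiments.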
# Influenza A virus [2] = assay: Ratio of IC50 for influenza A (A/Montana/02/2009 (H1N1)) virus harboring neuraminidase H275Y mutant to IC50 for influenza A (A/Washington/29/2009 (H1N1)) virus expressing wild type enzyme by MUNANA substrate based fluorometric assay; format: functional
# Influenza A virus [3] = assay: Antiviral activity against influenza A (A/Montana/02/2009 (H1N1)) virus harboring neuraminidase H275Y mutant after 30 mins by MUNANA substrate based fluorometric assay; format: functional, organism-based
# Outline: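 Fluorometric NA inhibition with MUNANA (100 μM final). Titrated virus in NA-Star buffer (26 mM MES, 4 mM CaCl2, pH 6.0) was preincubated with ten half-log inhibitor dilutions (0.03–1,000 nM final) for 30 min at 37°C, then with substrate for 30 min at 37°C. The reaction was stopped with 0.1 M glycine in 25% ethanol, pH 10.7, and 4-methylumbelliferone was read at ex 365/em 450 nm. IC50 came from a Vmax·[1−x/(K+x)] fit, mean of ≥3 experiments.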
# Influenza A virus [4] = assay: Ratio of IC50 for influenza A (A/North Carolina/02/2009 (H1N1)) virus harboring neuraminidase H275Y mutant to IC50 for influenza A (A/Washington/10/2008 (H1N1)) virus expressing wild type enzyme by fetuin substrate based colorimetric assay; format: functional
# Influenza A virus [5] = assay: Antiviral activity against influenza A (A/Singapore/57/2009 (H1N1)) virus harboring neuraminidase H275Y mutant after 16 to 18 hrs by fetuin substrate based colorimetric assay; format: functional, organism-based; outline: as §1
# Influenza A virus [6] = assay: Antiviral activity against influenza A (A/North Carolina/01/2009 (H1N1)) virus harboring neuraminidase H275Y mutant after 16 to 18 hrs by fetuin substrate based colorimetric assay; format: functional, organism-based; outline: as §1
# Influenza A virus [7] = assay: Antiviral activity against influenza A (A/Montana/02/2009 (H1N1)) virus harboring neuraminidase H275Y mutant after 30 mins by NA-star substrate based chemiluminescent assay; format: functional, organism-based
# Outline: (§2)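 Titrated virus in NA-Star buffer (26 mM MES, 4 mM CaCl2, pH 6.0) was preincubated with ten half-log inhibitor dilutions (0.03–1,000 nM final) for 30 min at 37°C, then with substrate for 30 min at room temperature. Accelerator solution was added and luminescence read for 0.1 s. IC50 came from a Vmax·[1−x/(K+x)] fit, mean of ≥3 experiments.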
# Influenza A virus [8] = assay: Ratio of IC50 for influenza A (A/North Carolina/01/2009 (H1N1)) virus harboring neuraminidase H275Y mutant to IC50 for influenza A (A/Washington/29/2009 (H1N1)) virus expressing wild type enzyme by NA-star substrate based chemiluminescent assay; format: functional
# Influenza A virus [9] = assay: Ratio of IC50 for influenza A (A/Montana/02/2009 (H1N1)) virus harboring neuraminidase H275Y mutant to IC50 for influenza A (A/Washington/29/2009 (H1N1)) virus expressing wild type enzyme by NA-star substrate based chemiluminescent assay; format: functional
# Influenza A virus [10] = assay: Antiviral activity against influenza A (A/Singapore/57/2009 (H1N1)) virus harboring neuraminidase H275Y mutant after 30 mins by NA-star substrate based chemiluminescent assay; format: functional, organism-based; outline: as §2
# Influenza A virus [11] = assay: Ratio of IC50 for influenza A (A/Washington/29/2009 (H1N1)) virus harboring neuraminidase H275Y mutant to IC50 for influenza A (A/Washington/29/2009 (H1N1)) virus expressing wild type enzyme by NA-star substrate based chemiluminescent assay; format: functional
# Outline: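 Chemiluminescent NA inhibition in MES 26 mM/CaCl2 4 mM buffer, pH 6.0. […] Luminescence read for 0.1 s. IC50 from the fit y = Vmax·{1 − [x/(K + x)]}, mean of ≥3 experiments. Ratio is the H275Y variant IC50 over the pandemic wild-type reference IC50.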
# Influenza A virus [12] = assay: Ratio of IC50 for influenza A (A/Washington/29/2009 (H1N1)) virus harboring neuraminidase H275Y mutant to IC50 for influenza A (A/Washington/29/2009 (H1N1)) virus expressing wild type enzyme by MUNANA substrate based fluorometric assay; format: functional
# Outline: (§3)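 Fluorometric NA inhibition in MES/CaCl2 buffer, pH 6.0. Virus preincubated 30 min at 37°C with ten half-log inhibitor dilutions (0.03–1,000 nM final), then MUNANA (100 μM final) added for 30 min at 37°C. Stopped with 0.1 M glycine in 25% ethanol, pH 10.7. Read at ex 365/em 450 nm. IC50 curve-fitted, mean of ≥3 experiments. Ratio is variant IC50 over wild-type reference IC50.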
# Influenza A virus [13] = assay: Antiviral activity against influenza A (A/Hong Kong/2369/2009 (H1N1)) virus harboring neuraminidase H275Y mutant after 30 mins by NA-star substrate based chemiluminescent assay; format: functional, organism-based; outline: as §2
# Influenza A virus [14] = assay: Ratio of IC50 for influenza A (A/New York/18/2009 (H1N1)) virus harboring neuraminidase H275Y mutant to IC50 for influenza A (A/Washington/10/2008 (H1N1)) virus expressing wild type enzyme by MUNANA substrate based fluorometric assay; format: functional
# Influenza A virus [15] = assay: Ratio of IC50 for influenza A (A/Hong Kong/2369/2009 (H1N1)) virus harboring neuraminidase H275Y mutant to IC50 for influenza A (A/Washington/29/2009 (H1N1)) virus expressing wild type enzyme by NA-star substrate based chemiluminescent assay; format: functional
# Influenza A virus [16] = assay: Ratio of IC50 for influenza A (A/Washington/29/2009 (H1N1)) virus harboring neuraminidase H275Y mutant to IC50 for influenza A (A/Washington/29/2009 (H1N1)) virus expressing wild type enzyme by fetuin substrate based colorimetric assay; format: functional
# Outline: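 Colorimetric NA inhibition using a virus dilution that gave 0.4–0.8 OD549. Virus preincubated 1 h at 37°C with half-log inhibitor dilutions (0.03–1,000 nM final) in MES/CaCl2 pH 6.0 buffer. Fetuin (5.5 mg/ml final) then added for 18 h at 37°C. Released sialic acid detected by periodate oxidation and thiobarbituric acid, butanol extraction, read at 549 nm. IC50 curve-fitted, ≥2 experiments. Ratio is variant IC50 over wild-type reference IC50.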
# Influenza A virus [17] = assay: Ratio of IC50 for influenza A (A/New York/18/2009 (H1N1)) virus harboring neuraminidase H275Y mutant to IC50 for influenza A (A/Washington/10/2008 (H1N1)) virus expressing wild type enzyme by fetuin substrate based colorimetric assay; format: functional
# Influenza A virus [18] = assay: Ratio of IC50 for influenza A (A/Singapore/91/2009 (H1N1))virus harboring neuraminidase H275Y mutant to IC50 for influenza A (A/Washington/29/2009 (H1N1)) virus expressing wild type enzyme by MUNANA substrate based fluorometric assay; format: functional; outline: as §3
SMILES,IC50 (Influenza A virus [1]) [nM],Ratio IC50 (Influenza A virus [2]),IC50 (Influenza A virus [3]) [nM],Ratio IC50 (Influenza A virus [4]),IC50 (Influenza A virus [5]) [nM],IC50 (Influenza A virus [6]) [nM],IC50 (Influenza A virus [7]) [nM],Ratio IC50 (Influenza A virus [8]),Ratio IC50 (Influenza A virus [9]),IC50 (Influenza A virus [10]) [nM],Ratio IC50 (Influenza A virus [11]),Ratio IC50 (Influenza A virus [12]),IC50 (Influenza A virus [13]) [nM],Ratio IC50 (Influenza A virus [14]),Ratio IC50 (Influenza A virus [15]),Ratio IC50 (Influenza A virus [16]),Ratio IC50 (Influenza A virus [17]),Ratio IC50 (Influenza A virus [18])
C/C=C\[C@@H]1C[C@H](C(=O)O)N[C@H]1[C@@H](NC(C)=O)[C@](C)(CCC)OC,4.08,5,2.6,1,1.58,2.32,1,5,6,1.06,5,3,1.09,1,3,2,1,1
CCC(CC)[C@H](NC(C)=O)[C@@H]1[C@H](O)[C@@H](C(=O)O)C[C@H]1NC(=N)N [PERAMIVIR ANHYDROUS],195,1095,197,1,84.8,105,15,125,136,11.8,89,751,9.24,1,66,332,1,1
